Arrestin-AP2 inh – inhibitors of human beta-arrestin and AP2 interaction; inhibition, % at 10 µM; FITC-arrestin peptide / GST-AP2 beads, flow cytometry; AP2 beta2 appendage carries R879A mutation; 340,000 tested, 0.31% active;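 active means inhibition above a set limit, near 3 SD of compounds lacking own fluorescence, cut at about 54% in these data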;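 further: plate controls were DMSO wells for no effect and 5 µM unlabelled arrestin peptide for full effect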
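System: GST-AP2 R879A bound to glutathione beads, E. coli-expressed. Also added: 50 nM FITC-arrestin peptide. Schedule: compound with beads 12 min RT, then probe 1 h RT. Signal: bead flow cytometry, FITC channel. Read-out basis: percent response.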
CAL PDZ FP-1 – CAL PDZ (human) peptide binding inhibition | 300,000 tested, 0.92% active | purified CAL PDZ, TMR-peptide fluorescence polarization, 1 h | inhibition, % at 24.9 µM | AID 602252;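 active means mean inhibition of at least 30% with at least half of replicates also reaching 30%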;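 further: 0% = DMSO neutral control and 100% = excess unlabeled competitor peptide PRC23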
CAL PDZ FP-2 – inhibitors of human CAL PDZ peptide binding. Q9HD26. purified CAL PDZ, TMR-peptide fluorescence polarization, 1 h. inhibition, % at 20 µM. 330,000 tested, 0.02% active;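 active means highest replicate inhibition of at least 40%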;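 further: plate controls were DMSO neutral control wells for no effect and unlabeled competitor peptide control wells for full effect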
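Test system: purified CerCALP PDZ construct; Compound dosing: one concentration, 20 µM compound; Also added: TMR-labelled reporter peptide T*-PRC34 bound in PDZ groove; Read-out: inhibition from polarization loss; Controls: unlabelled peptide and DMSO controls; Signal: FP readout, S and P plane fluorescence; Incubation: 1 h at RT.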
DDE Tn6 FP inh – disrupts Tn6 cyclic peptide binding to fibrin D-Dimer-E complex | Fibrin DD(E) TRITC-Tn6 fluorescence polarization displacement | 370,000 tested, 0.21% active | inhibition, % at 8.3 µM | P02675 | AID 720509;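 active means inhibition above a per-campaign cutoff: mean of compounds within control limits plus 3 SD, cut at about 15% in these data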;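 further: 0% = median of all compound wells on the plate and 100% = blocking peptide control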
Target sequence (P02675 whole entry, looked up): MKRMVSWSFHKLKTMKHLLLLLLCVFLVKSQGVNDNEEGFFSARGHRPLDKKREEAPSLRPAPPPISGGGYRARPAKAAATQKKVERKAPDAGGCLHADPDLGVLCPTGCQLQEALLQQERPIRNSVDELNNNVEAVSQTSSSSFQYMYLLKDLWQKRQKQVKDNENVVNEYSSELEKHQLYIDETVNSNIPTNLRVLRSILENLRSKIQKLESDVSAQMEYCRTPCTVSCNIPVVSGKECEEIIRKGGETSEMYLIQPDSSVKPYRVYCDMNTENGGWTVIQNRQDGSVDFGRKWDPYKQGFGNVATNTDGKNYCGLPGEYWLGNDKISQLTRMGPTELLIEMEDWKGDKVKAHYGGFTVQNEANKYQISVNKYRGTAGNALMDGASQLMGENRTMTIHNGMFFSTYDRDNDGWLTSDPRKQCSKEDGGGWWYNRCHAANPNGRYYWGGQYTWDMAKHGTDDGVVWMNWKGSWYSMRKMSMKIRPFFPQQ
Tn7 DDE FP – inhibitors of Tn7 peptide binding to human fibrin DD(E) | P02675 | FP displacement of FITC-Tn7 peptide from fibrin DD(E); 0% = median of compound wells per plate | inhibition, % at 8.3 µM | 370,000 tested, 0.13% active | AID 720508;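 active means inhibition above the mean of compounds falling within the control limits plus 3 SD of them, cut at about 14% in these data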;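 further: 0% = plate median of compound wells and 100% = 10 µM Aha-Tn7 peptide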
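System: human fibrin DD(E); quantity: Fibrin-DD(E) at 2 µM final; also added: fluorescent Tn7 probe at 0.1 µM; compound dosing: single nominal test concentration of 8.3 µM per compound; schedule: 10 min preincubation, 3 h with tracer, room temperature; detection: fluorescence polarization of the labelled Tn7 tracer; repeats: one replicate per compound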
Arr-AP2 CP1 – human beta-arrestin and AP2 interaction inhibition, cherry pick | AID 504908 | shares compounds with Arrestin-AP2 inh | GST-AP2 beads, FITC arrestin peptide binding, flow cytometry; GST-fused beta2-adaptin appendage, R879A mutant | inhibition, % at 10 µM | 1,300 tested, 2% active;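 active means inhibition above a set limit, roughly 3 SD of non-fluorescent compound noise, cut at about 38% in these data; inactive means inhibition at or below that limit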;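 further: loss of bead fluorescence from 50 nM FITC arrestin peptide bound to appendage; 0% = negative control wells and 100% = excess unlabelled arrestin peptide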
GST GSH counter – counter-screen for beta-arrestin AP2 inhibitors: GST-GSH bead binding; GST-fluorescein binding to GSH beads, fluorescence; AID 588338; inhibition, % at 10 µM; 1,300 tested, 2% active; shares compounds with Arrestin-AP2 inh;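 active means inhibition above 50%, about 3 SD of the inhibition seen with non-fluorescent compounds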;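 further: fluorescein maleimide labelled GST captured on 4 micron glutathione beads; higher means more loss of bead fluorescence from quenching or blocked binding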
Starred values were filed as active, the others as inactive; . = no result shown. Sampled rows, rich in hits. Any-hit rate of the full collection: about 1.4%.

SMILES | Arrestin-AP2 inh | CAL PDZ FP-1 | CAL PDZ FP-2 | DDE Tn6 FP inh | Tn7 DDE FP | Arr-AP2 CP1 | GST GSH counter
O=C1CCCC(c2ccccc2)N1 (stereo not given) | 14 | -4 | -1 | 2 | 4 | . | .
COC(=O)[C@H](C(C)C)N(CCCc1cn(Cc2ccccc2)nn1)S(=O)(=O)c1ccccc1Br | . | . | . | -6 | 8 | . | .
O=C(NNC1=NS(=O)(=O)c2ccccc21)c1ccc(Cl)cc1 | 58* | -5 | 0 | -1 | 4 | -11 | 0
Nc1nc2c(ncn2[C@@H]2O[C@H](C(=O)N[C@H](Cc3ccccc3)C(=O)NC3CCCCC3)[C@@H](O)[C@H]2O)c(=O)[nH]1 | . | . | . | 6 | -4 | . | .
Cc1ccc(NC(=O)c2ccc(=O)[nH]c2)cc1S(=O)(=O)N1CCCCC1 | 12 | 0 | -1 | 0 | 3 | -7 | -5
Cc1cc(C)cc(OCC(C)CN2CCC(C(O)(c3ccccc3)c3ccccc3)CC2)c1 (stereo not given) | . | . | . | 7 | 0 | . | .
CCCn1c(SCC(=O)Nc2ccc(F)c(Cl)c2)nc(O)cc1=O | 55* | . | 0 | -2 | 7 | -7 | -6
O=C(/C=C/c1ccc(F)cc1)Nc1cc(S(=O)(=O)N2CCOCC2)ccc1N1CCOCC1 | . | . | . | 4 | 8 | . | .
Cc1ccc(/C=N/NC(=O)c2cc(-c3ccc(C)o3)[nH]n2)cc1 | 8 | 8 | -3 | -1 | 0 | . | .
CCCC[C@H](C(=O)N(C)c1ccccc1)[C@@H](O)c1ccc(C(C)=O)cc1 | . | . | . | 4 | -5 | . | .
COc1cccc(NC(=O)COc2coc(CN3CCc4ccccc4C3)cc2=O)c1 | 59* | -4 | 0 | -8 | -9 | 20 | -1
CC1CCCN(C2(O)C(=O)Nc3ccc(Cl)cc32)C1 (stereo not given) | 57* | -3 | -2 | -7 | -1 | 12 | -1
COc1ccc(C(=O)NCC(=O)OCc2ccc(Cl)cc2Cl)cc1OC | -1 | . | 0 | 2 | 4 | . | .
CCc1ccc(S(=O)(=O)N/N=C\c2cn(CC(N)=O)c3ccccc23)cc1 | -9 | -4 | -2 | 5 | -8 | . | .
O=S(=O)(NCc1cn(Cc2ccccc2)nn1)c1ccccc1Br | . | . | . | -2 | -3 | . | .
COC(=O)c1ccccc1NC(=O)CN1CCN(c2ccccn2)CC1 | -6 | -1 | -1 | -1 | -2 | . | .
CCc1c(-c2cccc(F)c2)ncn1CCc1ccccc1OC | . | . | . | -3 | -3 | . | .
Cc1ccccc1/C=C/c1nc2ccccc2c(=O)n1Cc1ccccc1 | 13 | 5 | -2 | 1 | 0 | . | .
COc1ccc(CNC(=O)CCNS(=O)(=O)c2ccc3[nH]c(=O)oc3c2)cc1 | . | . | . | -4 | -2 | . | .
Cc1ccc(-n2c(Cc3cccs3)nnc2SCC(=O)Nc2ccccc2-c2ccccc2)cc1 | . | . | . | -3 | -2 | . | .
CC(=O)Oc1ccc(-c2ccc(C(=O)OCC(=O)c3c(N)n(C)c(=O)n(C)c3=O)cc2)cc1 | 2 | -2 | -4 | 1 | 1 | . | .
CCN1C(c2ccccc2)=C(c2ccccc2)S/C1=C/C=C1\SC(=S)N(C)C1=O | 57* | 36* | -2 | 2 | 5 | -4 | 14
COc1cc(/C=C/C(=O)O)ccc1OS(=O)(=O)c1cc(Br)ccc1C | 56* | -1 | -2 | -2 | -6 | -7 | 5
CC(=O)Nc1ccc(-c2nnc(SCc3ccc(C)cc3)n2C)cc1 | 18 | -1 | -2 | -1 | 5 | . | .
CCOc1ncccc1C(=O)Nc1cccc(S(=O)(=O)N2CCCCC2)c1 | 19 | -2 | 1 | 8 | 0 | -4 | -1
SMILES | Arrestin-AP2 inh | CAL PDZ FP-1 | CAL PDZ FP-2 | DDE Tn6 FP inh | Tn7 DDE FP | Arr-AP2 CP1 | GST GSH counter
CCN(CC(=O)Nc1ccc(OC)cc1)C(=O)Cc1cccs1 | 56* | 1 | -2 | 7 | -3 | -3 | -5
Cn1ccnc1CN1CCC[C@]2(CC[C@H](CCC#N)O2)C1 | . | . | . | 1 | -1 | . | .
CCCn1c(NC(=S)Nc2ccccc2)nc2ccccc21 | 63* | 0 | 1 | -4 | -2 | -14 | 4
CCOc1cc(C(=O)Nc2cc3c(cc2N2CCOCC2)n(C)c(=O)n3C)cc(OCC)c1OCC | -7 | . | 0 | -5 | 8 | -4 | -7
S=C(NCCc1ccccc1)Nc1ccccc1Cl | 0 | 0 | -4 | 7 | 3 | . | .
CCN(CC)C(=O)CSc1nnc2nnc3cc(C)ccc3n12 | 57* | . | -1 | -4 | 1 | -1 | 0
CSCCC(NS(=O)(=O)c1ccccc1F)C(=O)NCC(C)(C)N1CCOCC1 (stereo not given) | 56* | . | -1 | -2 | -1 | 4 | 1
Cc1ccc(-c2nc(N)n(C(=O)Cc3ccccc3)n2)cc1 | 11 | -1 | -1 | 4 | 1 | . | .
COc1ccc(CC2(CO)CCN(Cc3ccc(NC(C)=O)cc3)CC2)cc1 | 56* | -1 | -3 | 5 | 0 | 6 | 0
CCN1C(c2ccccc2)=C(c2ccccc2)S/C1=C\C=C1/SC(=S)N(C)C1=O | 75* | -7 | -7 | 5 | 5 | 18 | 43
O=C(CCSCCC(=O)Nc1c(F)c(F)c(F)c(F)c1F)Nc1c(F)c(F)c(F)c(F)c1F | 58* | -1 | -1 | -3 | 1 | -8 | -4
Cn1c(=O)c(C(=O)NNC(=O)c2ccccc2Br)c(O)c2ccccc21 | 56* | -8 | -4 | -14 | -10 | -7 | 4
CC1(C(=O)N2CCC(Oc3cccnc3)CC2)CC1 | . | . | . | -2 | -6 | . | .
COC(=O)c1cc2occc2n1Cc1ccc(Cl)cc1 | 11 | -5 | -2 | 3 | 0 | . | .
Cn1c(=O)c2c(ncn2CC(=O)N2CCN(S(=O)(=O)c3ccccc3)CC2)n(C)c1=O | 57* | 1 | 0 | -2 | 2 | -2 | -4
CCOc1ccc(NC(=O)c2ccc(NC(=O)COC(=O)Cc3ccc(OC)cc3)cc2)cc1 | 55* | -4 | -1 | 13 | 1 | 5 | -5
Cc1c(C(=O)Nc2ccc(C(=O)O)cc2)cnn1C | 58* | -1 | 0 | 1 | -5 | -6 | -1
CC(C)C(=O)OCC(=O)Nc1ccc(N=Nc2ccccc2)cc1 | 56* | -4 | 0 | 4 | 2 | -4 | -4
Cc1ccc(-n2c(SCc3c(Cl)cccc3Cl)nnc2-c2ccco2)cc1 | . | . | . | -5 | 5 | . | .
CCN(CC)C(=O)CSc1nnc(-c2cccs2)o1 | . | . | . | 2 | -4 | . | .
O=C(c1ccc(S(=O)(=O)NCc2ccco2)cc1)N1CCN(c2ccc(F)cc2)CC1 | 59* | -2 | 0 | -6 | 9 | 5 | -10
C=CCN1C(=O)[C@H](CC(=O)NCCC(C)C)[C@@]2(C(=O)OCC)CCCC=C12 | . | . | . | 9 | 5 | . | .
CCOC(=O)c1ccccc1NC(=O)c1nc2nccc(C)n2n1 | 98* | -3 | -1 | 3 | -3 | -16 | 1

Bioassay records as filed in PubChem.
